Laboratory results as given in PubChem BioAssay AID504382 (The Scripps Research Institute Molecular Screening Center, 2011).
Out of some 2,500 compounds screened, about 460 (18%) were called active.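 The calls were made as follows: active = mean activation above a cutoff of low control average plus 3 SD from the earlier screen (cut at about 12% in these data); inactive = the rest.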 A selection follows.

Test: IANBD-channel fluorescence artefacts in buffer – biochemical, artefact control for cardiac RTF calcium sensitizer project, confirmation (AID 504382)
Details: IANBD fluorescence interference counterscreen, EC20 Ca2+, at 7.2 µM, stronger effect = higher value, scaled: EC20 calcium 0, EC100 calcium 100
Outline: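 Medium: MOPS buffer, 190 mM, with KCl, MgCl2, EGTA, NTA, DTT, pH 7.20; Dosing: one dose of 7.2 µM, 0.7% DMSO; Probe or stimulus: calcium at EC20 level, 0.472 mM final; Incubation: 15 min, 25 °C; Evaluation: compound fluorescence interference relative to control well signal range; Signal: fluorescence, 480/540 nm.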

Compound	fluorescence artifact activation
COc1ccc(N=Cc2sc(O)c3ccccc23)cc1	27.5% (active)
CC(=O)c1cc(NC(=O)c2ccc(C)cc2)c(=O)oc1/C=C/N(C)C	15.6% (active)
CCCCOC(=O)Cn1c2ccc(OC)cc2c2nc3ccccc3nc21	0.92% (inactive)
C[C@@H]1CC=C[C@H]2[C@H]1C(=O)N(Cc1ccccc1)[C@H]2c1ccc(-c2cc3ccccc3s2)cc1F	0.21% (inactive)
Cc1ccnc(NC(=O)c2ccc(Br)s2)c1	0.08% (inactive)
Cc1ccc(-c2ccc(CO)o2)cc1N	28.2% (active)
Cc1cc(=O)n2nc(N3CCCC3C(=O)Nc3ccc(C(C)C)cc3)sc2n1 (configuration not stated)	166% (active)
Cc1cc2nc(/C(C#N)=C\c3ccc(-c4ccccc4C(=O)O)o3)[nH]c2cc1C	0.09% (inactive)
N#Cc1ccc(S(=O)(=O)NC2CCCCNC2=O)cc1 (configuration not stated)	26.9% (active)
CCOP(=O)(OCC)/C(=N/OC(=O)c1ccc(OC)cc1)C(N)=O	0.15% (inactive)
Cc1ccccc1S(=O)(=O)Cc1ccc(C(=O)NCCN(C)Cc2ccccc2)o1	11% (inactive)
Cc1cc(C)n(C2CCCCC2OC(=O)CCc2ccccc2)n1 (configuration not stated)	13% (active)
C=CC[C@@H](CC(=O)N(CCO)Cc1ccccc1)C(=O)N[C@@H](COC(=O)[C@@H](CC=C)Cc1ccc(F)cc1)Cc1ccccc1	0.09% (inactive)
COc1ccccc1N1CCN(C(=O)CCC(=O)O)CC1	0.1% (inactive)
COc1ccccc1CNC(=O)COC(=O)c1cccc(S(=O)(=O)N2CCOCC2)c1	0.16% (inactive)
N#C/C(=C/c1ccc(N2CCOCC2)o1)C(=O)N1CCOCC1	0.41% (inactive)
CCCCOc1cccc(C2C(C(=O)c3cccs3)=C(O)C(=O)N2Cc2cccnc2)c1 (configuration not stated)	-0.01% (inactive)
Cc1ccc(NC(=O)CN(C)C(=O)COC(=O)COc2ccc(C#N)cc2)cc1	0.42% (inactive)
CCC(C)NC(=O)C1CC(=O)N(CCc2ccc(F)cc2)C1 (configuration not stated)	111% (active)
CCc1ccc(C(=O)NNc2ccccc2F)cc1	1.03% (inactive)
CCCC[C@H]1COCCS(=O)(=O)N1Cc1ccc(F)cc1	0.08% (inactive)
CN(C)NC(=O)c1ccc([N+](=O)[O-])s1	7.24% (inactive)
O=c1[nH]c(-[n+]2ccccc2)c(/C=N/NC([S-])=Nc2ccccc2)s1	0.03% (inactive)

Compound	fluorescence artifact activation
CCN(c1ccc(N=Cc2c(O)n(Cc3ccc(OC)cc3)c(=O)c3ccccc23)cc1)C(C)C	2.13% (inactive)
CCn1c(NC(=O)Nc2cccc(C)c2C)cc2sccc21	0.08% (inactive)
O=C(N/N=C/c1cc([N+](=O)[O-])ccc1N1CCNCC1)c1ccc([N+](=O)[O-])cc1	5.53% (inactive)
CC(=O)c1nnn(-c2cccc(C#N)c2)c1C	0.2% (inactive)
CN(C)C=NC(=O)c1cc(C(=O)c2ccccc2Cl)c[nH]1	0.08% (inactive)
COC(=O)c1cc(N2CCN(C)CC2)nc2ccccc12	0.05% (inactive)
Cc1ncoc1C(=O)N1CCc2c([nH]c3ccccc23)C1C(C)(C)C (configuration not stated)	0.21% (inactive)
CCc1ccc(C(C)NC(=O)c2ncn[nH]2)cc1 (configuration not stated)	2.22% (inactive)
Oc1cccc(Nc2nc(O)c(/C=C3\C=Nc4ccccc43)s2)c1	43% (active)
CCN1/C(=C/c2ccc3cc(C)ccc3[n+]2CC)Sc2ccc3sccc3c21	0.99% (inactive)
Cc1cc(C)nc(NS(=O)(=O)c2ccc(NC(=O)CSc3nc4ccccc4[nH]3)cc2)n1	0.03% (inactive)
CCC(CC)C(=O)c1c[nH]c(C(=O)N2CCN(c3ccccc3F)CC2)c1	17% (active)
O=[N+]([O-])c1ccc(N2N=C(c3ccccc3)CC2c2ccccc2O)cc1 (configuration not stated)	47.5% (active)
CN(CC(=O)NCc1ccc(Cl)cc1)S(=O)(=O)c1cccc2cccnc12	0.14% (inactive)
CN1C(=O)NC(c2ccccc2[N+](=O)[O-])C2=C1CCCC2=O (configuration not stated)	0.1% (inactive)
N#C/C(=C\c1coc2ccc(O)cc2c1=O)C(=O)Nc1nc2ccccc2s1	1.92% (inactive)
Nc1nc2ccccc2n1CCOc1ccc(Br)cc1	0.41% (inactive)
COC(=O)CSc1nc2c(c(=O)n(C)c(=O)n2C)n1CCCc1ccccc1	52.3% (active)
CCNC(=O)NNC(=O)C1CC(c2cccs2)=NO1 (configuration not stated)	0% (inactive)
COc1ccc(-n2c(O)c(/C=N/NS(=O)(=O)c3cccc([N+](=O)[O-])c3)c3ccccc3c2=O)cc1OC	0.15% (inactive)
CCOCCCNS(=O)(=O)c1ccc(NC(=O)c2ccc(OC)c([N+](=O)[O-])c2)cc1	0.52% (inactive)
COc1ccc(-c2c(C#N)c(N)nc3sc(C(=O)c4ccccc4)c(N)c23)cc1	0.01% (inactive)
c1ccc(Cn2c(-c3ccccc3)nc3nc4ccccc4nc32)cc1	6.17% (inactive)

Compound	fluorescence artifact activation
CCN(CC)c1ccc(/C=C2/SC(=O)N(C(C)C)C2=O)o1	8.25% (inactive)
CCCN1C(=O)S/C(=C/c2ccc(N3CCOCC3)o2)C1=O	31.7% (active)
NC(=O)NC(Cc1ccccc1)C(=O)NCC1(N2CCCCC2)CCCCC1 (configuration not stated)	7.54% (inactive)
Cc1cc2cc(C=C(C#N)C#N)c(Cl)nc2cc1C	-0.03% (inactive)
Clc1ccc(-c2cn3nc4c(nc3n2)CCCC4)cc1	0.71% (inactive)
NC(=O)NC(=O)COC(=O)c1cccc(NS(=O)(=O)/C=C/c2ccccc2)c1	6.11% (inactive)
N#C/C(=C/c1ccc(N2CCOCC2)o1)c1nc2ccccc2[nH]1	0.08% (inactive)
CN(C)c1ccc(/C=C/C(=O)c2cccc(Br)c2)cc1	0.06% (inactive)
CN1CC=C2C(C#N)=C(N)C(C#N)(C#N)C(Cc3ccccc3)C2C1 (configuration not stated)	0.22% (inactive)
O=C(NCC1CC1)c1cccc2c1C(=O)c1ccc(N3CCCC3)cc1S2(=O)=O	69.4% (active)
CCOC(=O)c1cnc(SC)nc1Oc1cccc(NS(=O)(=O)c2ccc(Cl)cc2)c1	0.07% (inactive)
CC1CC(C)CN(C(=O)Cn2c(-c3nonc3N)nc3ccccc32)C1 (configuration not stated)	0.07% (inactive)
O=C1c2cccc3cc([N+](=O)[O-])cc(c23)C(=O)N1CCN1CCCC1	0.08% (inactive)
CSCCC(NC(=O)c1ccccc1Cl)C(=O)N1CCC1 (configuration not stated)	-0.06% (inactive)
COc1cc(NC(=O)[C@@H]2CCCN2S(=O)(=O)c2cccc3cccnc23)cc(OC)c1OC	0.18% (inactive)
COc1ccc(/C=N/NC(=O)c2cc(OC)c(OC)c(OC)c2)cc1CN1CCc2cc(OC)c(OC)cc2C1C (configuration not stated)	7.53% (inactive)
COc1cc(/C=C2/SC(=S)N(CCC(=O)Nc3ccccc3)C2=O)cc(OC)c1OC	0.06% (inactive)
COc1cc(C2C3CN(C)CC=C3C(C#N)=C(N)C2(C#N)C#N)ccc1OC(C)C (configuration not stated)	16.8% (active)
CN(Cc1ccccc1)C(=O)c1ccc(NC(=O)Cc2ccc(NC(=O)C3CCCN(S(=O)(=O)c4cccc([N+](=O)[O-])c4)C3)cc2)cc1 (configuration not stated)	0.65% (inactive)
Cn1c(/C(C#N)=C(\O)CN2CCN(Cc3ccccc3)CC2)nc2ccccc21	-0.07% (inactive)
Cc1ccc(NC(=O)COC(=O)c2csc3c2CCC(C)C3)cc1S(=O)(=O)N1CCCCC1 (configuration not stated)	1.08% (inactive)
CC(C)CCN1C(=O)c2cccc3c(N)ccc(c23)C1=O	1.45% (inactive)
C#Cc1ccc([C@@H]2C=C(C(=O)OCC=C)O[C@H](OCCCCO)C2)cc1	0.21% (inactive)

Compound	fluorescence artifact activation
O=C(O)c1ccc(NC(=S)NC(=O)c2ccc(-c3ccccc3)cc2)cc1	9.94% (inactive)
CN(C)CCOc1ccccc1C(C)(C)C	0.06% (inactive)
O=C(c1ccccc1C(=O)N1CCN(c2ccccc2)CC1)N1CCN(c2ccccc2)CC1	-0.08% (inactive)
COc1ccc2c(CC(=O)N[C@@H](Cc3c[nH]c4ccccc34)C(=O)O)cc(=O)oc2c1	4.51% (inactive)
CCN(CC)c1ccc2cc(C=O)c(=O)oc2c1	5.57% (inactive)
CCOc1ccc(NC(=O)COC(=O)CCN2C(=O)C3CC=CCC3C2=O)cc1OCC (configuration not stated)	0.5% (inactive)
NC(=O)C1(NC(=O)[C@@H]2CC3(CC(c4cccc(NC(=O)[C@@H]5CCC(=O)N5)c4)=NO3)CN2C(=O)c2ccccc2)CC1 (some centres not stated)	0.3% (inactive)
CC1=NN(C(=O)c2ccccc2-n2cccc2)C(O)(C(F)(F)F)C1 (configuration not stated)	0.1% (inactive)
O=C(NC1CCCCC1)c1cccc2c1C(=O)c1ccc(N3CCCC3)cc1S2(=O)=O	23.8% (active)
O=C1/C(=C/c2cccnc2)SC(=S)N1N1CCOCC1	0.1% (inactive)
CCN(CC(=O)Nc1ccccc1C(F)(F)F)C(=O)c1ccc(-n2nc(C)c(CCC(=O)OC)c2C)cc1	8.41% (inactive)
CCC1C/C(=C\c2cc(OC)c(OC)cc2OC)C(=O)/C(=C/c2cc(OC)c(OC)cc2OC)C1 (configuration not stated)	5.41% (inactive)
CC(C)(C)NC(=O)CSc1nnc(-c2ccccn2)n1-c1ccccc1	0.09% (inactive)
Cc1cc2nc(C3CCCN(C(=O)NCc4ccccc4)C3)[nH]c2cc1C (configuration not stated)	8.15% (inactive)
CC(=O)n1cc(CO)c2ccccc21	95.5% (active)
CCOc1ccc2nc3cc(NCc4ccc(OC)cc4)ccc3c(N)c2c1	0.41% (inactive)
Cc1cccn2c(=O)c(/C=C3\SC(=S)NC3=O)c(NCCCN3CCOCC3)nc12	21.4% (active)
Cc1c2ccccc2nc2c(F)c(NCCO)c(F)c(F)c12	42.9% (active)
Cc1noc(NS(=O)(=O)c2ccc(NC(=O)CSc3nc4c(cc3C#N)CCC4)cc2)c1C	0.31% (inactive)
O=C(NCCN1CCOCC1)c1ccc(CS(=O)(=O)c2c(Cl)cccc2Cl)o1	-0.03% (inactive)
CC(C)CC[n+]1ccccc1/C=C/c1ccc(N(C)C)cc1	-0.07% (inactive)
Cc1ccc([N+](=O)[O-])c(OCCCN2C(=O)NC(C)(C)C2=O)c1	0.02% (inactive)
Cn1nccc1NC(=O)Nc1cccc(Cl)c1Cl	13.5% (active)
